From ChEMBL document CHEMBL4270656, “Synthesis and evaluation of 2-substituted 4(3H)-quinazolinone thioether derivatives as monoamine oxidase inhibitors” (Bioorg Med Chem, 2018)

How the values were obtained:
[1] = target: T1, Amine oxidase [flavin-containing] B (Homo sapiens, UniProt P27338); assay: Inhibition of recombinant human MAO-B using kynuramine as substrate after 20 mins by fluorescence spectrophotometric analysis
T1 sequence (P27338 whole entry): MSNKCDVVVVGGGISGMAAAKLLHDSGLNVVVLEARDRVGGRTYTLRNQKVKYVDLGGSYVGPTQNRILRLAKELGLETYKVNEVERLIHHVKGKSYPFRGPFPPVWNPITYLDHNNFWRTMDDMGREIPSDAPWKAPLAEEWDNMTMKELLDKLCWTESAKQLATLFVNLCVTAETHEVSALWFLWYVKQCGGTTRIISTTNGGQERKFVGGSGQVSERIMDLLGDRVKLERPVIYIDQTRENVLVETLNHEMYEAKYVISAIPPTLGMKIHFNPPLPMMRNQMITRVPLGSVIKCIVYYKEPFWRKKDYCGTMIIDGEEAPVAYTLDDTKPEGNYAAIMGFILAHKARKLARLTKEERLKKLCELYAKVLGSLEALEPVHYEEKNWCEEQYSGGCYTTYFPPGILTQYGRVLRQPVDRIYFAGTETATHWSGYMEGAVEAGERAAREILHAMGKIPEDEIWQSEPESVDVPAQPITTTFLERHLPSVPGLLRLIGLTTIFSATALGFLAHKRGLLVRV

Homo sapiens = species on record: Homo sapiens; assay: Selectivity index, ratio of IC50 for recombinant human MAO-A by IC50 for recombinant human MAO-B
In short: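 IC50 values for MAO-A and MAO-B taken from kynuramine fluorescence assays (0.003–100 µM inhibitor, 20 min at 37 °C) and fitted by one-site competition. Triplicate means. Index is IC50(MAO-A)/IC50(MAO-B).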

[2] = target: T2, Amine oxidase [flavin-containing] A (Homo sapiens, UniProt P21397); assay: Inhibition of recombinant human MAO-A at 100 uM using kynuramine as substrate after 20 mins by fluorescence spectrophotometric analysis
T2 sequence (P21397 whole entry): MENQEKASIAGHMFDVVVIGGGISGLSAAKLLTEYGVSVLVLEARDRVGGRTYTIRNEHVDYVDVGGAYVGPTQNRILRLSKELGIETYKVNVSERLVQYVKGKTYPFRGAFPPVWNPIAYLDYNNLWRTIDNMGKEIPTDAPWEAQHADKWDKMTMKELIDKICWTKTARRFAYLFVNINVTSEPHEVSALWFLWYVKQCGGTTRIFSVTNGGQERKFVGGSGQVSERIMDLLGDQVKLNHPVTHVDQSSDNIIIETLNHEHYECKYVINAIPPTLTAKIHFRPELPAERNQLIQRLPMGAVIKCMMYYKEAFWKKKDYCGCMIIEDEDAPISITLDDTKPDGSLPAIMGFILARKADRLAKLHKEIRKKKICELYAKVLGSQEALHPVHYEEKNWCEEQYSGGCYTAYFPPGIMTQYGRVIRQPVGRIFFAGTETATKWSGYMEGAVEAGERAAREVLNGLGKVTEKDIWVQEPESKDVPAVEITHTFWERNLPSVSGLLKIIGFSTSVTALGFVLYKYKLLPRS
In short: (§1)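 Recombinant human enzyme from insect-cell microsomes, MAO-A 0.0075 or MAO-B 0.015 mg protein/mL, in 100 mM potassium phosphate pH 7.4 made isotonic with KCl. Kynuramine 50 µM, inhibitor up to 100 µM, DMSO 4% final. 20 min at 37 °C, stopped with 2 N NaOH. 4-Hydroxyquinoline read by fluorescence (ex 310/em 400 nm) against a calibration curve.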

[3] = target: T1, Amine oxidase [flavin-containing] B; assay: Inhibition of recombinant human MAO-B at 100 uM using kynuramine as substrate after 20 mins by fluorescence spectrophotometric analysis; in short: as §1
[4] = target: T1, Amine oxidase [flavin-containing] B; assay: Inhibition of recombinant human MAO-B using kynuramine as substrate assessed as enzyme activity recovered after 20 mins by fluorescence spectrophotometric analysis; set-up: scale not given: the % may be the effect or the level left
In short: (§2)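 Pre-incubated 15 min at 37 °C, then dialysed 24 h at 4 °C (10 kDa cut-off) with buffer changes at 3 and 7 h. Diluted twofold with kynuramine (50 µM final), run 20 min at 37 °C, read by fluorescence. Triplicate; activity relative to inhibitor-free dialysed control.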

[5] = target: T1, Amine oxidase [flavin-containing] B; assay: Competitive inhibition of recombinant human MAO-B using kynuramine as substrate after 20 mins by Lineweaver-Burk plot analysis
In short: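 Human MAO-B (insect-cell microsome, 0.015 mg/mL final) in 100 mM potassium phosphate pH 7.4 made isotonic with KCl. Six Lineweaver-Burk plots: one without inhibitor and five at 1/4, 1/2, 3/4, 1 and 1 1/4 × IC50. Kynuramine 15–250 µM, eight levels per plot. 20 min at 37 °C, NaOH stop, 4-hydroxyquinoline fluorescence. Ki taken from slopes plotted against inhibitor concentration.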

[6] = target: T1, Amine oxidase [flavin-containing] B; assay: Reversible inhibition of recombinant human MAO-B using kynuramine as substrate assessed as recovery of enzyme activity at 4 times IC50 preincubated for 15 mins followed by dialysis for 24 hrs and subsequent addition of substrate measured after 20 mins by fluorescence spectrophotometric analysis relative to control; set-up: scale not given: the % may be the effect or the level left; in short: as §2

Row | SMILES | IC50 [1] [nM] | Ratio IC50 (Homo sapiens) | inhibition (INH) [2] | inhibition (INH) [3] | Activity [4] [%] | Ki [5] [nM] | Activity [6] [%]
1 | O=c1[nH]c(SCc2ccc(Br)cc2)nc2ccccc12 | 779 | > 128 | Not Active |  |  |  | 
2 | O=c1[nH]c(SCc2ccncc2)nc2ccccc12 |  |  | Not Active | Not Active |  |  | 
3 | Oc1nc(SCc2ccc(Cl)cc2)nc2ccccc12 | 482 | > 207 | Not Active |  |  |  | 
4 | O=C(CSc1nc(O)c2ccccc2n1)c1ccccc1 | 31800 | > 3.1 | Not Active |  |  |  | 
5 | O=c1[nH]c(SCc2ccc(F)cc2)nc2ccccc12 | 566 | > 177 | Not Active |  |  |  | 
6 | Oc1nc(SCc2cccc(Cl)c2)nc2ccccc12 | 230 | > 435 | Not Active |  |  |  | 
7 | Oc1nc(SCc2cccc(F)c2)nc2ccccc12 | 2500 | > 40 | Not Active |  |  |  | 
8 | O=c1[nH]c(SCc2ccccc2)nc2ccccc12 | 3030 | > 33 | Not Active |  |  |  | 
9 | O=c1[nH]c(SCc2cccc(Br)c2)nc2ccccc12 | 208 | > 481 | Not Active |  |  |  | 
10 | Oc1nc(SCCOc2ccccc2)nc2ccccc12 | 1240 | > 81 | Not Active |  |  |  | 
11 | O=c1[nH]c(SCc2ccc(C(F)(F)F)cc2)nc2ccccc12 | 700 | > 143 | Not Active |  |  |  | 
12 | O=c1[nH]c(SCCCc2ccccc2)nc2ccccc12 | 5990 | > 17 | Not Active |  |  |  | 
13 | O=c1[nH]c(SCc2ccc(I)cc2)nc2ccccc12 |  |  | Not Active | Not Active |  |  | 
14 | O=c1[nH]c(SCc2cccc(I)c2)nc2ccccc12 | 142 | > 704 | Not Active |  | 46 | 68 | 108
